Laboratory results reported in publication PMC7993281 (Clinical and Translational Science, 2020).

Tests used:
[1] = SAD study tolerability/safety; assay type: in vivo, human
How it was run: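 Healthy men aged 18–55 years, single oral doses of 10–2,000 mg, 6 active and 2 placebo per cohort, staggered dosing. Fasted dosing, plus a fed period in the 300 mg cohort after at least 7 days washout. Subjects were confined until 48 h post-dose, with follow-up at 29–34 days. AEs, vital signs, ECG, examination and laboratory tests were summarised descriptively.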

[2] = system: globotriaosylceramide (Gb3) plasma concentration; test: MAD study pharmacodynamics: plasma Gb3; assay type: in vivo, human; conditions: after last dose
[3] = system: lactosylceramide (LacCer) plasma concentration; test: MAD study pharmacodynamics: plasma LacCer; assay type: in vivo, human; conditions: 72 hours after the last dose
How it was run: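 Healthy men and women (1:1), 8 active and 2 placebo per cohort. Oral 30, 100, 300 or 1,000 mg b.i.d. for 7 days. Morning dose after a 10-hour fast, evening dose 2 hours after dinner. Plasma sampled on Days 1, 2, 4 and 7 and at 24, 48 and 72 h after the last dose. Validated LC-MS/MS. Percent change from Day 1 predose.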

[4] = system: non‐lysosomal glucosylceramidase (GBA2) vs glucosylceramide synthase (GCS); test: Relative inhibitory potency on GBA2 versus GCS; assay type: biochemical
[5] = Multiple-ascending dose; assay type: in vivo, human; conditions: for Tmax: median (range); for CL renal: urine and plasma
How it was run: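 Oral 30, 100, 300 or 1,000 mg b.i.d. for 7 days in healthy men and women, n = 8 active per dose. Plasma sampled for 12 h on Day 1, at trough on Days 2–6, and up to 72 h after the last dose. Urine collected predose Day 1 and 0–12 h on Day 7. Validated LC-MS/MS. Noncompartmental analysis gave AUCτ, accumulation index and CLR.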

[6] = SAD, all doses, fasted conditions, 36 subjects
[7] = Day 7, 30 mg b.i.d., geometric mean (95% CI)
[8] = Day 7, 100 mg b.i.d., geometric mean (95% CI)
[9] = Day 7, 300 mg b.i.d., geometric mean (95% CI)
[10] = Day 7, 1,000 mg b.i.d., geometric mean (95% CI)
[11] = both, human, plasma, oral, 30 mg
[12] = both, human, plasma, oral, 100 mg
[13] = both, human, plasma, oral, 300 mg
[14] = both, human, plasma, oral, 1000 mg b.i.d.

For `CCCCCN1C[C@H](O)[C@@H](O)[C@H](O)[C@@H]1CO` [sinbaglustat, (2S,3R,4R,5S)‐2‐(hydroxymethyl)‐1‐pentylpiperidine‐3,4,5‐triol], the “Total number of AEs” value ([1]; SAD 10 mg (n = 6)) was 1, the “Number of subjects with at least 1 AE” value ([1]; SAD 100 mg (n = 6)) was 3 and the “Rash (subjects)” value ([1]; SAD 100 mg (n = 6)) was 1. For the same compound, the “Total number of AEs” value ([1]; SAD 100 mg (n = 6)) was 3, the “AEs under fed conditions” value ([1]; SAD 300 mg fed) was “no AE was reported” and the “Headache (subjects)” value ([1]; SAD 1,000 mg (n = 6)) was 2. For the same compound, the “Nausea (subjects)” value ([1]; SAD 1,000 mg (n = 6)) was 1, the “Number of subjects with at least 1 AE” value ([1]; SAD 1,000 mg (n = 6)) was 3 and the “Palpitations (subjects)” value ([1]; SAD 1,000 mg (n = 6)) was 1. The “Viral upper respiratory tract (subjects)” value ([1]; SAD 1,000 mg (n = 6)) was 1, the “Vomiting (subjects)” value ([1]; SAD 1,000 mg (n = 6)) was 1 and the “subjects reporting AEs (of 36 treated)” value ([1]; SAD, all doses, fasted conditions) was 7. The “subjects reporting AEs” value [1, 6] was 19%, the “total AEs reported” value [1, 6] was 13 and the “serious AEs, severe AEs, AEs leading to discontinuation” value ([1]; whole study (SAD and MAD), up to end‐of‐study) was “No serious AEs, severe AEs, or AEs leading to study or treatment discontinuation occurred”. For the same compound, the “Gb3 mean percentage change from baseline after treatment stop” value [2] was “remained stable for 3 days after treatment stop”, the “LacCer percentage change from baseline” value ([3]; 30 mg b.i.d.) was “–8%” and the “LacCer percentage change from baseline” value ([3]; 1,000 mg b.i.d.) was “–33%”. For the same compound, the “potency in inhibiting GBA2 relative to GCS” value [4] was 50 fold, the “AI, accumulation index” value [5, 7] was 1.085 (0.993, 1.185) and the “UPE, percentage of dose excreted unchanged in urine” value [5, 7] was 55.12 (52.08, 58.34) %. The “AI, accumulation index” value [5, 8] was 1.037 (0.930, 1.156), the “UPE, percentage of dose excreted unchanged in urine” value [5, 8] was 53.55 (44.68, 64.19) % and the “AI, accumulation index” value [5, 9] was 1.101 (1.012, 1.198). The “UPE, percentage of dose excreted unchanged in urine” value [5, 9] was 48.35 (40.84, 57.24) %, the “AI, accumulation index” value [5, 10] was 1.001 (0.942, 1.064) and the “UPE, percentage of dose excreted unchanged in urine” value [5, 10] was 45.54 (41.54, 49.92) %. For the same compound, the “increased exposure (Cmax and AUCτ) in female compared to male subjects” value ([5]; all dose groups combined, steady‐state) was “around 30%”, the “time to steady‐state concentrations” value ([5]; b.i.d. dosing) was ≤ 2 days and the “accumulation after multiple doses” value ([5]; b.i.d. for 7 days) was “did not accumulate”. The AUC [5, 11] was 1310 ng·h/mL, the AUC(0-t) [5, 11] was 1200 ng·h/mL and the Cmax ([5]; both, human, plasma, oral, 30 mg, Cmax, Day 7, 30 mg b.i.d., geometric mean (95% CI)) was 413 ng/mL. It also gave a Tmax ([5]; both, human, plasma, oral, 30 mg, Day 1, 30 mg b.i.d.) of 0.9 h, a Tmax ([5]; both, human, plasma, oral, 30 mg, Day 7, 30 mg b.i.d.) of 0.9 h and an AUC [5, 12] of 4650 ng·h/mL. For the same compound, the AUC(0-t) [5, 12] was 4480 ng·h/mL, the Cmax ([5]; both, human, plasma, oral, 100 mg, Cmax, Day 1, 100 mg b.i.d., geometric mean (95% CI)) was 1340 ng/mL and the Cmax ([5]; both, human, plasma, oral, 100 mg, Cmax, Day 7, 100 mg b.i.d., geometric mean (95% CI)) was 1270 ng/mL. For the same compound, the Tmax ([5]; both, human, plasma, oral, 100 mg, Day 1, 100 mg b.i.d.) was 0.9 h, the Tmax ([5]; both, human, plasma, oral, 100 mg, Day 7, 100 mg b.i.d.) was 1.3 h and the AUC [5, 13] was 16800 ng·h/mL. For the same compound, the AUC(0-t) [5, 13] was 15200 ng·h/mL, the Cmax ([5]; both, human, plasma, oral, 300 mg, Cmax, Day 1, 300 mg b.i.d., geometric mean (95% CI)) was 3760 ng/mL and the Cmax ([5]; both, human, plasma, oral, 300 mg, Cmax, Day 7, 300 mg b.i.d., geometric mean (95% CI)) was 3990 ng/mL. It also gave a Tmax ([5]; both, human, plasma, oral, 300 mg, Day 1, 300 mg b.i.d.) of 1.4 h, a Tmax ([5]; both, human, plasma, oral, 300 mg, Day 7, 300 mg b.i.d.) of 0.9 h and an AUC [5, 14] of 51200 ng·h/mL. For the same compound, the AUC(0-t) [5, 14] was 51200 ng·h/mL, the half-life [5, 14] was 14.7 h and the Cmax ([5]; both, human, plasma, oral, 1000 mg b.i.d., Cmax, Day 1, 1,000 mg b.i.d., geometric mean (95% CI)) was 10600 ng/mL. For the same compound, the Cmax ([5]; both, human, plasma, oral, 1000 mg b.i.d., Cmax, Day 7, 1,000 mg b.i.d., geometric mean (95% CI)) was 10400 ng/mL, the Tmax ([5]; both, human, plasma, oral, 1000 mg b.i.d., Day 1, 1,000 mg b.i.d.) was 1.45 h and the Tmax ([5]; both, human, plasma, oral, 1000 mg b.i.d., Day 7, 1,000 mg b.i.d.) was 2 h. It also gave a CL renal ([5]; both, human, oral, 30 mg) of 211 mL/min, a CL renal ([5]; both, human, oral, 100 mg) of 192 mL/min and a CL renal ([5]; both, human, oral, 300 mg) of 144 mL/min. For the same compound, the CL renal ([5]; both, human, oral, 1000 mg b.i.d.) was 148 mL/min, the “dose excreted unchanged in urine” value ([5]; doses ranging from 30 to 1,000 mg b.i.d.) was ~ 50% and the Cmax ([5]; female, human, plasma, oral, 1000 mg b.i.d., geometric mean Cmax in women, female subjects, 1,000 mg b.i.d. cohort, day 7) was 12000 ng/mL.
